Experimental data published in ChEMBL document CHEMBL4609993, “The architecture of hydrogen and sulfur σ-hole interactions explain differences in the inhibitory potency of C-β-d-glucopyranosyl thiazoles, imidazoles and an N-β-d glucopyranosyl tetrazole for human liver glycogen phosphorylase and offer new insights to structure-based design” (Bioorg Med Chem, 2020).

Assays:
[1] = Inhibition of rabbit muscle GPa using Glc-1-P as substrate incubated for 15 mins; set-up: species or system Oryctolagus cuniculus
[2] = biological target: T1, Glycogen phosphorylase, liver form (Homo sapiens, UniProt P06737); assay: Inhibition of human liver GPa using Glc-1-P as substrate incubated for 15 mins
T1 sequence (P06737 whole entry): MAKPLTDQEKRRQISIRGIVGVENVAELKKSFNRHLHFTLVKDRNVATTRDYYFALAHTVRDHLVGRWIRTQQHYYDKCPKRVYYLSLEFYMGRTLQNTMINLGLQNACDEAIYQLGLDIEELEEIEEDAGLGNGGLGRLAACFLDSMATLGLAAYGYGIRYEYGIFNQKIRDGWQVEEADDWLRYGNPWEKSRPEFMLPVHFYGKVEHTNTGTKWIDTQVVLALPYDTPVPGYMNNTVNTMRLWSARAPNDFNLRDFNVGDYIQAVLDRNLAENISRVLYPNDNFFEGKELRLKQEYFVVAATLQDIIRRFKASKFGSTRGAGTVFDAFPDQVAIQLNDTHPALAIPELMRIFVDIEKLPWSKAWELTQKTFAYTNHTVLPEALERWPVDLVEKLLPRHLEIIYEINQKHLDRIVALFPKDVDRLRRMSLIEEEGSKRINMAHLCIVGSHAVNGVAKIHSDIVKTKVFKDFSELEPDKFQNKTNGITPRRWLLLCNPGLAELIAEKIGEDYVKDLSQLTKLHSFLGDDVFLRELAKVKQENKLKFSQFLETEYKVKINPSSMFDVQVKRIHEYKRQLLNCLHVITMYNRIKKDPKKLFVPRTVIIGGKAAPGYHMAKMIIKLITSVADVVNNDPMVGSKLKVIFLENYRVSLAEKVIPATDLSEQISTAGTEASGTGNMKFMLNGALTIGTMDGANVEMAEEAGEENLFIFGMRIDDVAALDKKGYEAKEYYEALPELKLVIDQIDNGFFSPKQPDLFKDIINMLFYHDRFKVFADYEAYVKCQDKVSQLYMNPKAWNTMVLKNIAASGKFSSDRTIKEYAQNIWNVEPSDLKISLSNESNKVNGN

[3] = Inhibition of rabbit muscle GPb using alpha-D-glucose-1-phosphate as substrate by Lineweaver-Burk plot analysis; set-up: species or system Oryctolagus cuniculus
[4] = biological target: T2, Glycogen phosphorylase, liver form (Homo sapiens) (UniProt P06737); assay: Inhibition of GP in human HepG2 cells assessed as reduction in GP activity at 100 uM incubated for 3 hrs by Bradford reagent based assay relative to control; format: cell-based
T2 sequence (whole entry): T1 sequence (P06737 whole entry)
How it was run: (§1)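 HepG2 cells were seeded at 1.0×10^6 per 60 mm dish and attached for 16–18 h. Glycogen was loaded for 16–18 h with 10 nM dexamethasone, 25 mM glucose and 100 nM insulin. Cells were then exposed to inhibitor or vehicle for 3 h in 5 mM glucose plus 100 nM glucagon. Lysates were sonicated in Tris pH 7.5/Triton/PMSF and cleared at 12,000 g. GP activity (nmol/min/mg, Bradford protein) came from a linear fit of 5 time points.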

[5] = system: HepG2; assay: Cytotoxicity against human HepG2 cells assessed as reduction in cell viability at 100 uM measured after 3 and 24 hrs by MTT assay; format: cell-based; details: hepg2, 24 h
[6] = biological target: T2, Glycogen phosphorylase, liver form (Homo sapiens); assay: Inhibition of GP in human HepG2 cells assessed as reduction in GP activity at 335 uM incubated for 3 hrs by Bradford reagent based assay relative to control; format: cell-based; how it was run: as §1
[7] = biological target: T2, Glycogen phosphorylase, liver form (Homo sapiens); assay: Inhibition of GP in human HepG2 cells assessed as reduction in GP activity at 500 uM incubated for 3 hrs by Bradford reagent based assay relative to control; format: cell-based; how it was run: as §1
[8] = system: HepG2; assay: Cytotoxicity against human HepG2 cells assessed as reduction in cell viability at >200 uM incubated for 24 hrs by MTT assay; format: cell-based; details: hepg2, 24 h
[9] = Cytotoxicity against human HepG2 cells assessed as reduction in cell viability at 200 and 300 uM incubated for 3 hrs by MTT assay; format: cell-based; details: read-out: INH
[10] = Inhibition of rabbit muscle GPb using Glc-1-P as substrate incubated for 15 mins; set-up: species or system Oryctolagus cuniculus
How it was run: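 Recombinant or rabbit muscle GP assayed by an earlier method. Initial velocities were taken from pseudo-first-order rate constants via the first-order rate equation. Ki came from non-linear regression with explicit weighting of apparent Km against inhibitor concentration, using 4–5 inhibitor levels per compound spanning 1–300 μM.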

Ki [1] [µM]	Ki [2] [µM]	Ki [3] [µM]	inhibition [4] [%]	inhibition [6] [%]	inhibition [7] [%]	Ki [10] [µM]	SMILES	Activity [5]	Activity [8]	cytotoxicity at 3 h [9] [%]
1.6	3.2	4.58	60				OC[C@H]1O[C@@H](c2c[nH]c(-c3ccc4ccccc4c3)n2)[C@H](O)[C@@H](O)[C@@H]1O	Non-Toxic		
75.6	172	326					OC[C@H]1O[C@@H](c2csc(-c3ccccc3)n2)[C@H](O)[C@@H](O)[C@@H]1O			
157	180						OC[C@H]1O[C@@H](c2nc(-c3ccccc3)cs2)[C@H](O)[C@@H](O)[C@@H]1O			
17.7	25.9	68.6		50	60		OC[C@H]1O[C@@H](c2c[nH]c(-c3ccccc3)n2)[C@H](O)[C@@H](O)[C@@H]1O		Toxic	
69.1	78						OC[C@H]1O[C@@H](c2nc(-c3ccc4ccccc4c3)cs2)[C@H](O)[C@@H](O)[C@@H]1O			
28	43.6	26.2			< 25		OC[C@H]1O[C@@H](c2csc(-c3ccc4ccccc4c3)n2)[C@H](O)[C@@H](O)[C@@H]1O		Toxic	< 10
1.74							OC[C@H]1O[C@@H](c2nc(-c3ccccc3)n[nH]2)[C@H](O)[C@@H](O)[C@@H]1O			
146	134					162	OC[C@H]1O[C@@H](n2nnc(-c3ccccc3)n2)[C@H](O)[C@@H](O)[C@@H]1O			
